Screening data from PubChem.
The list is not random: actives were taken first. Their share in the collection is about 5.3%.
Beta apoptosis: beta cell apoptosis inhibition; INS-1E cytokine-induced death, ATP luminescence, 48 h; percent of positive-control rescue, neutral wells zero; protection from apoptosis, % (test concentration not listed); 300,000 tested, 0.8% active;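 active = Every replicate reaches about 75%, or at least half do and their mean reaches it too, limit read from the data; inconclusive = At least half of replicates reach the limit but their mean does not; inactive = Under half of replicates reach the limit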;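 also: 0% = cytokine-treated negative control wells and 100% = positive control rescue; higher means more ATP so stronger rescue from cytokine killing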
Calb FLC: affects C. albicans growth with fluconazole | C. albicans CaCi-2 (fluconazole-resistant clinical isolate) + fluconazole, Alamar Blue growth, 48 h | growth inhibition, % (test concentration not listed) | 300,000 tested, 0.57% active | AID 1979;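 active = growth inhibition above about 58% in most replicates, limit read from the data, passing the limit was not always enough; inconclusive = exactly half the replicates above a set limit; inactive = most replicates below a set limit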;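 also: all wells also contain fluconazole at 8 µg/ml as a sub-toxic cotreatment; 0% = median of DMSO wells and 100% = median of geldanamycin control wells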
Mdm2 MdmX PPI: disrupts the human Mdm2-MdmX interaction | O15151+Q00987 | 330,000 tested, 3% active | SaOS-2 split-luciferase Mdm2/MdmX complementation, luminescence | AID 485346 | inhibition, % at 8 µM;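 active = inhibition of at least 50% at 8 µM in the primary screen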
Target sequence (O15151 whole entry, looked up): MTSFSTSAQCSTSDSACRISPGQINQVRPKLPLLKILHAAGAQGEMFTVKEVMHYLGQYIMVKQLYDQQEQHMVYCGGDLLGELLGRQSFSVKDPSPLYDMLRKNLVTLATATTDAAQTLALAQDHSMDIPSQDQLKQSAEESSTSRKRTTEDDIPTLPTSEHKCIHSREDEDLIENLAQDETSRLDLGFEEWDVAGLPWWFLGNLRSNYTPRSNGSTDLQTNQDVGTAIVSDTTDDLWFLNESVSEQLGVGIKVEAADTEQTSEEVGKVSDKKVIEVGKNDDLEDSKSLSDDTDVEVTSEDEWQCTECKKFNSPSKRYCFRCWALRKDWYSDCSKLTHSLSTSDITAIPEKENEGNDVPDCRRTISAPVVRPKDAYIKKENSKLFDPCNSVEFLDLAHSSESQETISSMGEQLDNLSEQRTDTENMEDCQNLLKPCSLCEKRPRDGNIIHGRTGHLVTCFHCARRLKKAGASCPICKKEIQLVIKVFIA
Target sequence (Q00987 whole entry, looked up): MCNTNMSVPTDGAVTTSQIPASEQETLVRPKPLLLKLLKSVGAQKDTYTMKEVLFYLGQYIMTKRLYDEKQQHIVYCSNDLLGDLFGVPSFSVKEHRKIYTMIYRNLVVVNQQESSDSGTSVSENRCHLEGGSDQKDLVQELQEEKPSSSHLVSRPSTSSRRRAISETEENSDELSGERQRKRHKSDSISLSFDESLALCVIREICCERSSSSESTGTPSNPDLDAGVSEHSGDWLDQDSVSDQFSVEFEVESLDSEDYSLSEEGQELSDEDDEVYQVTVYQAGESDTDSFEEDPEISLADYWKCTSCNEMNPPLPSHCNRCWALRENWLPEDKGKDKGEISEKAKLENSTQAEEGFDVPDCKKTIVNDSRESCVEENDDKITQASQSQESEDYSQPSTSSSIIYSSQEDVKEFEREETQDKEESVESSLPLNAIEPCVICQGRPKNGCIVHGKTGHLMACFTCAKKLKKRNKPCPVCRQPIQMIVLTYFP
T cruzi inh: blocks replication of Trypanosoma cruzi. T. cruzi beta-gal in NIH3T3, luminescence, 90 h. inhibition, % (test concentration not listed). AID 1885. 300,000 tested, 1.4% active;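 active = mean inhibition across valid replicates above about 55%, limit read from the data; inconclusive = mean below that limit but half or more replicates reach it; inactive = mean below it, under half of replicates reach it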;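 also: signal also drops with host cell toxicity which is not excluded here; 0% = plate median of DMSO wells and 100% = zero luminescence signal; higher percent means less beta-gal luminescence so fewer parasites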
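Material: NIH/3T3 host cells with β-galactosidase reporter T. cruzi; Input: 5,000 host fibroblasts per well; Medium: DMEM, 2% fetal bovine serum; Compound: 50 nL DMSO compound solution per well; Schedule: 3 h host attachment, then at least 90 h co-culture; Detection: luminescent β-galactosidase signal after 60 min lysis.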
CSC inhib: cancer stem cell inhibition; cancer stem cell-like cells viability, luminescence; inhibition, % at 7.5 µM; AID 2717; 300,000 tested, 1.1% active; in the data active = inhibition above about 75%; inconclusive = no clear call, values can overlap the other calls; tested in HMLE shEcad cells
NALP3 yeast inh: blocks the NALP3 inflammasome reconstituted in yeast; inhibition, % at 10 µM; 330,000 tested, 0.39% active; Yeast reconstituted NLRP3/ASC/caspase-1, beta-gal luminescence, 24 h;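 active = inhibition of 50% or more; inactive = inhibition below 50%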;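 also: plate controls were induced DMSO wells for no effect and uninduced yeast grown without galactose for full effect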
NALP3 yeast conf: confirmation of NALP3 inhibitors in yeast; yeast expressing human NALP3, luminescence; 1,300 tested, 81% active; shares compounds with NALP3 yeast inh; inhibition, % at 10 µM; AID 435006; in the data active = inhibition above about 48%
Casp1-ASC yeast: caspase-1-ASC yeast counter-screen hit; inhibition, % at 10 µM; 1,000 tested, 66% active; yeast expressing Caspase-1-ASC, luminescence counter screen; shares compounds with NALP3 yeast inh
NALP3 yeast rt: yeast NALP3 inhibition, confirmed on retest | 1,000 tested, 53% active | yeast expressing human NALP3, luminescence read-out | inhibition, % at 10 µM | shares compounds with NALP3 yeast inh | AID 488794
Mdm2 MdmX conf: human Mdm2/MdmX binding inhibition, confirmed | shares compounds with Mdm2 MdmX PPI | luminescent assay | inhibition, % at 8 µM | 10,000 tested, 55% active | AID 489028; in the data active = inhibition above about 40%
FLuc counter: counter-screen for Mdm2/MdmX inhibitors: full-length luciferase; shares compounds with Mdm2 MdmX PPI; SaOS-2 full-length luciferase counterscreen, luminescence; inhibition, % at 8 µM; 6,200 tested, 77% active; AID 504607;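 active = mean inhibition at 8 µM reaching about 37%, which flags the compound as non-specific, limit read from the data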;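 also: p53-null SaOS-2 cells with luciferase driven by a doxycycline-inducible promoter; compound on cells about two nights before reading with doxycycline added after day one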
Starred values were filed as active, the others as inactive; ? = inconclusive; . = not tested or not shown; + = active, no number. Rule as the data show it, unless noted: active = inhibition above about 50%; inactive = the rest.

SMILES | Beta apoptosis | Calb FLC | Mdm2 MdmX PPI | T cruzi inh | CSC inhib | NALP3 yeast inh | NALP3 yeast conf | Mdm2 MdmX conf | FLuc counter | others
Cc1ccc(NC(=O)c2nc(S(=O)(=O)Cc3ccccc3)ncc2Cl)cc1 | 109.1* | 8.0 | 81.7* | -7.3 | 103.9* | 55.2* | 68.2* | 63.3* | 51.5* | Casp1-ASC yeast=49.8;NALP3 yeast rt=53.0*
N=c1c2c(-c3ccccc3)c(-c3ccccc3)n(Cc3ccco3)c2ncn1CCCO | 5.0 | 6.1 | 60.7* | 64.7* | 14.5 | 15.4 | . | 38.1 | 59.1*
Cn1nc(C(F)(F)F)c(/C=N/OC(=O)c2ccccc2)c1Cl | -7.2 | 1.0 | 2.2 | -21.8 | 10.8 | 7.7 | . | . | .
C#CCOCCOCCOCCNc1nc(N2CCN(C(=O)[C@H]([C@@H](C)CC)n3cc([C@@H](N)Cc4ccc(O)cc4)nn3)CC2)nc(N2CCN(C(=O)[C@H](Cc3cc4ccccc4[nH]3)n3cc([C@@H](N)C(C)CC)nn3)CC2)n1 (stereo not given in full) | 8.7 | 11.2 | 22.2 | 15.6 | -15.7 | 11.0 | . | . | .
CC(O)/C=C/c1ccc2ccccc2n1 (stereo not given) | -11.0 | 58.0 | 59.8* | -33.4 | 14.8 | 50.5* | 69.6* | 22.2 | . | Casp1-ASC yeast=36.8;NALP3 yeast rt=42.8
COc1ccc(C(=O)Nc2ccc(C(=O)OCC(=O)c3ccccc3)cc2)cc1 | 4.4 | -1.7 | 0.9 | -4.8 | -0.4 | -1.4 | . | . | .
COC(=O)C1C(C(=O)OC)C1(c1ccccc1)c1ccccc1 (stereo not given) | -0.4 | 0.4 | -58.0 | -7.5 | 3.3 | -138.0 | -37.7 | . | .
O=C(Oc1c(Cl)cc(Cl)c2cccnc12)c1cccs1 | 75.0* | 108.0* | 76.0* | 75.3* | 121.4* | 60.8* | 69.9* | 57.2* | 32.1 | Casp1-ASC yeast=82.9*;NALP3 yeast rt=80.7*
CCN(CC)S(=O)(=O)c1ccc(NC(=O)C2c3ccccc3Oc3ccccc32)cc1 | 8.4 | -24.1 | 1.1 | 40.7 | 4.7 | 26.2 | . | . | .
Cc1c(NC(=O)COc2cccc(Cl)c2Cl)c(=O)n(-c2ccccc2)n1C | . | 4.5 | -7.2 | 6.4 | 11.4 | 4.9 | . | . | .
CN1CCN(C(c2ccc(Br)cc2)c2cc(Cl)c3cccnc3c2O)CC1 (stereo not given) | 73.0 | 89.9* | 80.2* | 20.6 | 110.9* | 57.3* | 37.2 | 62.4* | 47.7*
COc1cc2c(cc1C1NC(=S)NC(C)=C1C(N)=O)CCCC2 (stereo not given) | -2.0 | -19.9 | 66.4* | 14.8 | . | 14.2 | . | 36.5 | 85.7*
C/C(=N\NC(=O)c1ccc(Cl)c(Cl)c1)c1ccccn1 | 93.1* | -12.9 | 83.5* | 59.6* | 81.5* | 52.6* | 79.7* | 81.5* | 25.9
CCCc1cc(=O)[nH]c(SCC(=O)Nc2ccc(Br)cc2)n1 | -1.2 | 2.0 | 24.9 | -3.5 | 12.4 | 0.4 | . | . | .
CCOC(=O)c1ccc(CNC(=O)CCC(=O)O)cc1 | -8.5 | -8.2 | 3.1 | -3.0 | 8.5 | 7.5 | . | . | .
CCn1cc(S(=O)(=O)c2ccccc2)c(=O)c2cc(F)c(N3CCN(C)CC3)cc21 | -6.4 | 21.5 | 4.4 | -7.9 | 1.2 | 2.8 | . | . | .
COc1ccccc1-c1sc2cc3c(cc2c1-c1ccc(OCCN2CCCCC2)cc1)OCO3 | 36.0 | . | 98.0* | . | . | 64.1* | 48.6* | 42.4* | 38.8* | Casp1-ASC yeast=46.5;NALP3 yeast rt=43.0
CS(=O)(=O)c1sc(C#N)c2c1C(=O)CC(c1ccccc1)C2 (stereo not given) | 39.1* | 0.4 | 99.2* | 39.3 | 109.6* | 51.0* | 38.8 | 99.8* | 2.1
C/C(=N\NC(=O)c1cccc(Br)c1)c1ccccn1 | 104.9* | -14.1 | 100.4* | 50.4 | 138.8* | 61.4* | 83.9* | 63.2* | 50.5* | Casp1-ASC yeast=84.7*;NALP3 yeast rt=69.0*
CCOC(=O)N=Nc1c2ccccc2c2nc3no[nH]c3nc12 | . | 111.6* | 100.3* | 53.1 | . | 86.3* | 91.6* | 100.1* | 0.9 | Casp1-ASC yeast=71.5*;NALP3 yeast rt=61.9*
CCOC(=O)c1nc2sc3c(c2c(=O)[nH]1)CCC(C)C3 (stereo not given) | -5.1 | 26.4 | 4.5 | -2.6 | 3.3 | 17.5 | . | . | .
O=C(CSc1nc2ccc(NC(=O)CSc3nnnn3-c3ccccc3)cc2s1)Nc1ccccc1 | 0.2 | -1.3 | -24.9 | -1.2 | 5.3 | 1.4 | . | . | .
COc1ccc(C(=O)Nc2nnc(S(=O)(=O)N(C)Cc3ccccc3)s2)cc1 | 6.7 | 4.2 | 39.9 | -8.9 | 11.4 | -1.3 | . | . | .
CS(=O)(=O)c1ccc2nc(NC(=O)CCNC(=O)c3ccccc3Cl)sc2c1 | 2.0 | . | -14.6 | . | -3.2 | 8.3 | . | . | .
Oc1c(I)cc(I)c2cccnc12 | . | . | 92.5* | 0.0 | . | 65.2* | 62.5* | 71.8* | 39.4* | Casp1-ASC yeast=26.4;NALP3 yeast rt=23.9
SMILES | Beta apoptosis | Calb FLC | Mdm2 MdmX PPI | T cruzi inh | CSC inhib | NALP3 yeast inh | NALP3 yeast conf | Mdm2 MdmX conf | FLuc counter | others
O=C(Oc1c(Cl)cc(Cl)c2cccnc12)c1ccco1 | 91.5* | 101.4* | 71.3* | 68.1* | + | 70.6* | 83.8* | 59.8* | 36.3*
CCS(=O)(=O)NCc1ccc2[nH]c3c(c2c1)CCCC3 | -12.6 | 42.9 | -16.9 | -4.6 | -0.5 | -10.5 | . | . | .
CCN(CC)c1ccc(NC(=O)COc2ccc(C)cc2)cc1 | -2.1 | -8.0 | -4.9 | 5.9 | -11.4 | 50.0 | 41.7 | . | . | Casp1-ASC yeast=47.4;NALP3 yeast rt=40.2
On1onc2c3cc(-c4ccccc4)nc3ccc21 | 101.0* | . | 68.7* | . | 0.3 | 50.6* | 71.5* | 58.2* | 64.6*
O=c1c2ccccc2nc(/C=C/c2c[nH]c3ccccc23)n1CCO | 4.9 | 20.8 | -35.7 | 0.4 | 5.6 | 13.9 | . | . | .
Cc1cccc(C)c1NC(=O)CNC(=O)C(C)N(C)CC(=O)Nc1ccc(F)cc1 (stereo not given) | . | . | 24.4 | . | . | 11.9 | . | . | .
CCN(CC)CCNC(=O)c1cc2c(=O)n(C)c3ccccc3c2s1 | 0.3 | 2.2 | 35.8 | 29.5 | 27.7 | 7.6 | . | . | .
CC(C)C(=O)Nc1nnc(SCC(=O)N2c3ccccc3CC2C)s1 (stereo not given) | -2.3 | -9.2 | 10.7 | 10.8 | 4.1 | 3.0 | . | . | .
CCCc1nc(NCc2ccccc2)c(C#N)c2c1CCCC2 | -11.1 | -47.7 | 28.1 | -0.3 | 25.6 | 16.6 | . | . | .
O=C(O)CCC(=O)N1N=C(c2c(-c3ccccc3)c3cc(Cl)ccc3[nH]c2=O)CC1c1cccs1 (stereo not given) | -6.5 | 6.0 | -26.5 | -17.9 | -13.6 | 24.1 | . | . | .
